In the library only some 2.1% were active in any assay of this set; here they are far more common.
IEC-6 tox – cytotoxicity in IEC-6 intestinal epithelial cells, primary screen, cytotoxicity control for KLF5 inhibitor project, cell-based, luminescence. hit rate 0.78% among 290,000. inhibition, % at 5 µM. IEC-6 cytotoxicity, luminescence viability; in the data active means inhibition above about 22%;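 further: 0% = plate median of test compound wells and 100% = cytotoxic reference compound wells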
KLF5 inh – KLF5 expression inhibitors, primary screen, DLD-1 cells, luminescence. inhibition, % at 5 µM. DLD-1 KLF5 promoter-luciferase reporter. hit rate 0.23% among 290,000;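 active means inhibition above a per-plate limit of that plate's mean compound inhibition plus 3 SD, cut at about 60% in these data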;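 further: 0% = DMSO wells and 100% = LY294002 at 200 µM; higher means less KLF5 promoter-driven luciferase light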
Ba/F3 V617F tox – reduced viability of JAK2V617F-dependent Ba/F3 cells, primary screen, JAK2V617F inhibitor project, cell-based, Ba/F3 EpoR-JAK2V617F, luminescence. ATP luminescence. inhibition, % at 5.6 µM. hit rate 1.1% among 220,000. AID 1446, 2008;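 active means inhibition above the campaign mean plus 3 SD over all tested compounds, cut at about 24% in these data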;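 further: cytokine-independent growth of Ba/F3 cells driven by EpoR plus mutant JAK2; 0% = DMSO-treated cells and 100% = JAK inhibitor I control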
bCat nuc transl – modulators of beta-catenin nuclear translocation, primary screen, imaging, HeLa cells, immunofluorescence, high-content; AID 1665, 2009; hit rate 0.3% among 190,000; nuclear translocation activity, % at 5 µM;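 active means nuclear translocation activity above 50% at 5 µM, with a well cell count of 50 or more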;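 further: per-cell ratio of nuclear to cytoplasmic median beta-catenin stain intensity; plate controls were DMSO negative control for no effect and GSK-3 inhibitor IX positive control for full effect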
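Test system: human HeLa cells, native beta-catenin. Compound dosing: 5 µM primary single dose, 0.1% DMSO, 0.02–20 µM confirmation series. Incubation: compound exposure 24 h at 37°C. Detection: beta-catenin immunostaining with DAPI counterstain, 20x imaging, 6 fields/well. Read-out basis: Nuclear/cytoplasmic beta-catenin signal ratio, % activation.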
BaF3 tox – parental Ba/F3 cell viability inhibition, counter-screen for JAK2V617F inhibitor project, murine pro-B, CellTiter-Glo luminescence; AID 1486, 2009; hit rate 1.1% among 220,000; inhibition, % at 5.6 µM; CellTiter-Glo ATP luminescence;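 active means inhibition above a per-campaign cutoff, the mean inhibition of all tested compounds plus 3 SD, cut at about 27% in these data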;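 further: 0% = DMSO wells and 100% = JAK Inhibitor I control wells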
MT stabilize HCS – microtubule stabilizers in HeLa cells, primary screen, imaging, high-content imaging. HeLa tubulin immunostaining HCS, 24 h; share of cells brighter than vehicle mean+2SD. % tubulin-high responders, % at 10 µM. hit rate 0.83% among 200,000. AID 2205, 2009;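 active means plate Z-score above 3 for both tubulin-high and condensed-nucleus cell shares, with cell loss under 80%, at 10 µM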;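 further: anti alpha tubulin signal scored within the nucleus-defined area of each cell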
Numbers without * were called inactive; . = not tested or not shown.

SMILES	IEC-6 tox	KLF5 inh	Ba/F3 V617F tox	bCat nuc transl	BaF3 tox	MT stabilize HCS
COCC(C)NC(C(=O)Nc1cccc(C(C)=O)c1)c1ccccc1 (configuration not stated)	-5	0	-3	1	-3	3
Cc1cc(C)c2c(c1)/C(=N\N=c1\sc3ccccc3n1C)C(=O)N2	1	-17	1	-1	39*	.
COP(=O)(OC)c1nc(-c2cccc3ccccc23)oc1N1CCOCC1	5	-23	-1	-4	28*	2
Oc1c(C=Nc2ccccc2Cl)[nH]c2ccccc12	8	-131	-2	0	-2	.
O=C1CSC(c2cccc([N+](=O)[O-])c2)N1c1c(F)cccc1F (configuration not stated)	6	19	-3	1	3	10*
Cc1ccc(-c2csc3nc4c5ccccc5c(NCCCN(C)C)nn4c(=O)c23)cc1	5	1	5	6	9	77*
O=C(Nc1nc2ccccc2s1)c1ccccc1[N+](=O)[O-]	6	-123	.	.	.	.
Cc1cc(NC(=O)CCCSc2nc(-c3ccco3)cc(C(F)(F)F)n2)n(-c2ccccc2)n1	6	-28	1	-1	5	2
CS(=O)(=O)N1CCC(C(=O)Nc2c(F)cccc2F)CC1	-5	-11	0	5	70*	1
Cc1nc(SCc2ccccc2)[nH]c(=O)c1CC(=O)OCC(C)C	0	4	.	.	.	.
COc1cccc(NC(=O)c2nc(SC)ncc2Cl)c1	10	-12	.	.	.	.
Cc1ccc(C(=O)NC2c3ccccc3-c3ccccc32)cc1	-8	4	-4	106*	-3	24*
COC(=O)/C(=C/c1cccnc1)NC(=O)c1ccccc1	-4	-23	1	-3	7	4
CCOc1ncccc1C(=O)OCc1ccc(C(=O)OC)cc1	2	-38	-2	68*	2	18*
CSc1cc(-c2ccccc2)n(Cc2c(Cl)cccc2Cl)c(=O)c1C#N	-1	-42	-2	.	5	40*
COC(=O)C(C)NS(=O)(=O)c1ccc(NC(C)=O)cc1 (configuration not stated)	26*	1	5	0	5	4
CC(=O)Nc1cccc(OCCCNS(=O)(=O)c2ccc(C#N)cc2)c1	-7	-12	.	.	.	.
COc1cc(OC)cc(C(=O)N2CCN(C(=O)c3ccc(OC)c(OC)c3)CC2)c1	-1	4	0	1	3	2
CC(C)(C)NC(=O)C(c1ccccn1)N(C(=O)c1csnn1)C1CCCC1 (configuration not stated)	-12	-26	-5	0	-4	.
Cc1ccc2[nH]c3c(c2c1)CN(C(=O)CN1c2ccc(F)cc2CCC1C)CC3 (configuration not stated)	2	-12	1	30	95*	38*
Oc1ccc(N=Nc2c(O)ccc3ccccc23)cc1	12	-49	20	0	42*	2
O=C(Nc1ccc(N2CCN(C(=O)c3cccs3)CC2)cc1)c1ccco1	0	-9	.	.	.	.
CC(C)C(=O)N1CCN(c2ccc(NC(=O)c3ccc([N+](=O)[O-])o3)cc2Cl)CC1	6	-14	10	7	-9	53*
O=C(N/N=C/c1c[nH]c2ccc(Br)cc12)c1ccc2c(c1)OCO2	7	-27	-4	73*	-2	44*
O=C(COc1ccc(S(=O)(=O)N2CCCC2)cc1)NCC1CCCO1 (configuration not stated)	5	12	4	2	7	4
SMILES	IEC-6 tox	KLF5 inh	Ba/F3 V617F tox	bCat nuc transl	BaF3 tox	MT stabilize HCS
COc1cccc(C(=O)Nc2nc3ccccc3[nH]2)c1	5	33	3	.	8	3
CC(=O)N1CCC(=NNC(=O)c2cccs2)CC1	9	-134	15	5	53*	4
COc1cc(CC(=O)NCc2ccc3c(c2)OCO3)cc(OC)c1OC	-4	-28	-2	.	5	1
O=S(=O)(Nc1ccc2c(c1)nc1n2CCN(Cc2ccccc2)C1)c1ccc(Cl)cc1	-2	7	-1	-6	5	30*
COc1ccc(N/N=C(\C=N\O)C(=O)c2ccc(OC)cc2)cc1	11	12	10	.	17	38*
COc1cc(-n2c(C)nc3cc(C(=O)N4CCOCC4)ccc32)cc(OC)c1OC	0	-25	-2	-1	91*	4
COC(=O)COc1ccc2oc(=O)cc(-c3cc4cccc(OC)c4o3)c2c1	-10	15	.	.	.	.
Cc1ccc2cc(CN(Cc3ccco3)C(=O)c3cccs3)c(=O)[nH]c2c1	-2	-17	13	.	16	34*
CC1CCN(CC(=O)N2c3ccccc3CCc3ccccc32)CC1	9	7	1	1	4	1
O=C(NNC(=O)C(c1ccccc1)c1ccccc1)c1ccccn1	55*	26	9	-1	4	3
O=C(Nc1ccc(Cl)cc1)Nc1ccccc1NS(=O)(=O)c1cccs1	-4	-21	2	-1	62*	4
CCN(CC(=O)Nc1ccccc1OC)CC(=O)Nc1ccccc1C(F)(F)F	6	26	3	4	9	18*
CN(C(=S)NCCN1CCOCC1)C(c1ccccc1)c1ccccc1	-5	-43	16	4	44*	7
Cn1c(Cc2ccccc2)[n+](C)c2ccccc21	-2	-8	67*	-4	69*	4
CCOC(=O)Cc1csc(NS(=O)(=O)Cc2ccccc2)n1	-3	7	0	0	5	6
COc1ccc(CNCC(O)COc2cccc3c2OC(C)(C)C3)cc1 (configuration not stated)	17	-12	20	0	29*	2
COc1cccc(Nc2cc(C)c3ccccc3n2)c1	11	-83	.	.	.	.
CNC(=S)N(CCCN(C)C)Cc1cc2cc3c(cc2[nH]c1=O)OCCO3	2	-4	.	.	.	.
Clc1cccc(C[n+]2cc(-c3ccccc3)n3c2CCC3)c1	-12	-14	65*	0	65*	2
Cc1ccc(Cl)cc1NC1=C/C(=N\S(=O)(=O)c2cccs2)c2ccccc2C1=O	2	-13	-4	.	-1	33*
